Sampled rows, rich in hits. Any-hit rate of the full collection: about 2.1%.
PfGluPho inh = PfG6PD (Plasmodium falciparum) enzyme inhibition | PfGluPho enzyme, NADPH resazurin-diaphorase fluorescence | AID 504690 | 0.78% of 350,000 active | inhibition, % at 20 µM;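 active = inhibition reaching at least a set limit at 20 µM in the primary screen, cut at about 59% in these data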;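 note: 0% = DMSO wells with substrate and 100% = DMSO wells lacking glucose-6-phosphate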
HKDC1 inhibitor = blocks human hexokinase HKDC1 activity. Q2TB90. recombinant HKDC1, G6PDH/diaphorase resazurin coupled fluorescence. inhibition, % at 20 µM. 0.16% of 340,000 active;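 active = inhibition above about 35% when tested at 20 µM, limit read from the data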;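 note: plate controls were DMSO wells with enzyme for no effect and DMSO wells lacking enzyme for full effect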
Target sequence (Q2TB90 whole entry, looked up): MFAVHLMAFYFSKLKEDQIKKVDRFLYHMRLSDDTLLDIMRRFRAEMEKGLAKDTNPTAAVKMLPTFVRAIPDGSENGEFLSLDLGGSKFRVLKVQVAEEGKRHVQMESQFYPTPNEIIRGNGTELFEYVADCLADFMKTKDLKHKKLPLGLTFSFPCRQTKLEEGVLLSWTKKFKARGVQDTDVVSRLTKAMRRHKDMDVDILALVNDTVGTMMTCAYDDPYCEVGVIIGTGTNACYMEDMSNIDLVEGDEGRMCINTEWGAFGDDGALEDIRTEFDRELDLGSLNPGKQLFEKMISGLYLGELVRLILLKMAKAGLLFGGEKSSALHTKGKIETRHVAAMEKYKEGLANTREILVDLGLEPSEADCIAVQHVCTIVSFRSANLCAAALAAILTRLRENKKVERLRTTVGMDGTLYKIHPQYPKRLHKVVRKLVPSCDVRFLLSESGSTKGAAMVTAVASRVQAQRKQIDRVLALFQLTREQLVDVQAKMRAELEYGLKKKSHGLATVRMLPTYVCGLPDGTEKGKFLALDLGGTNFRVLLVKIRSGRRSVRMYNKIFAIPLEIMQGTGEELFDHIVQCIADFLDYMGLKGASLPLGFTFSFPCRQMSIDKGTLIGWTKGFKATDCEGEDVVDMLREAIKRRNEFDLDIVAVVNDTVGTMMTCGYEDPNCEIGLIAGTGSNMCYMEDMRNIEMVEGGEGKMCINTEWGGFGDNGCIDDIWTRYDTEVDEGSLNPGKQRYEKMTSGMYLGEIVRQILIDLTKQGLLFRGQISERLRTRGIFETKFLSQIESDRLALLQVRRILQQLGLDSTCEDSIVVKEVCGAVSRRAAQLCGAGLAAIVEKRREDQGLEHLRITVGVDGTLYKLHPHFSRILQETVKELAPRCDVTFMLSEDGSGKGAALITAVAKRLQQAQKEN
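Test system: HK5 enzyme. Quantity: 5 µg/mL HK5 final. Reagent: glucose and ATP substrates. Schedule: 90 min reaction incubation at room temperature, dark. Technique: resazurin-to-resorufin fluorescence via G6PDH and diaphorase coupling, 525/613 nm. Control set: DMSO wells with and without enzyme mix.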
aDG glyco up = increases alpha dystroglycan glycosylation; Pro5-aDG cells, alpha-DG glycosylation AlphaScreen (IIH6); 0% Pro5, 100% B10-LARGE cell signal; activation, % at 10 µM; 0.22% of 360,000 active;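 active = activation of at least 8% versus controls, or a plate z-score of at least 8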;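 note: Pro5 are CHO cells carrying HIG-tagged alpha-DG that lacks glycosylation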
UCH37 DUB inh = inhibitors of human deubiquitinating enzyme UCH37 | Q9Y5K5 | purified proteasome/UCH37, Ub-AMC cleavage fluorescence | inhibition, % (concentration not given with the values) | 0.33% of 330,000 active | AID 588478;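 active = mean inhibition over replicate wells above about 20%, limit read from the data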;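 note: 0% = compound-free wells with enzyme and 100% = wells lacking proteasome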
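Material: Human UCH37 enzyme supplied as purified proteasome complex | Schedule: 30 min preincubation with enzyme, 25 min cleavage at room temperature | Detection: AMC fluorescence 355/460 nm | Measure: % inhibition of Ub-AMC cleavage fluorescence | Controls: Wells without proteasome as full block, compound-free enzyme plus substrate as uninhibited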
B2AR ag = human beta-2 adrenergic receptor agonism by FAP; Am2.2-beta2AR cells, FAP receptor internalization, flow cytometry; 0.43% of 340,000 active; AID 504454; response, % (test concentration not listed); P07550;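 active = response above a set limit, near 3 SD of response in nonfluorescent compounds, cut at about 42% in these data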
Cardio protect = modulators protecting cardiomyocytes from myocardial damage | 0.63% of 360,000 active | protection from H2O2 cell death, % at 20 µM | H9c2 cardiomyocytes, H2O2 injury protection, ATPLite, 2 h | AID 588492;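 active = compounds giving at least 50% protection of heart cells from peroxide-induced death in the single-dose screen, raw or plate-pattern-corrected value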;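 note: 0% = DMSO wells with peroxide and 100% = DMSO wells without peroxide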
Beta2AR ag CP1 = activates human beta-2 adrenergic receptor; shares compounds with B2AR ag; Am2.2-beta2AR cells, FAP surface receptor, flow cytometry; stronger effect = lower value; percent response (surface receptor), % at 10 µM; 25% of 1,100 active; AID 540358;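 active = surface receptor percent response at or below 58%, roughly 3 SD from nonfluorescent compounds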
B2AR FAP counter = fluorescence artifact in beta-2AR agonist FAP counterscreen; shares compounds with B2AR ag; calls only at 10 µM; AID 588765; 1,100 tested, under 10 active; Am2.2 cells, FAP fluorogen flow cytometry; stronger effect = lower value;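 active = percent response below a set limit in fluorescence channel 1 and below 50% in channel 8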
Active calls of the source: *; i = inactive; x = no result shown.

SMILES	PfGluPho inh	HKDC1 inhibitor	aDG glyco up	UCH37 DUB inh	B2AR ag	Cardio protect	Beta2AR ag CP1	B2AR FAP counter
Cn1ncc(Br)c1C(=O)NN=Cc1cccc(OC2CSC2)c1	x	x	x	0	x	x	x	x
N#Cc1cc(-c2ccccc2)nc(Oc2ccc(Cl)cc2)n1	24	6	1	2	44*	-11	50*	i
C/C(C=NNC(=O)Cc1cccn1C)=C\c1ccccc1	x	x	x	2	x	x	x	x
Cn1c(N2CCN(c3ccccn3)CC2)nc2c1c(=O)n(Cc1ccc(Cl)cc1)c(=O)n2C	24	0	0	-1	127*	-17	23*	i
O=C(Cn1nc(-c2ccccc2)ccc1=O)Nc1ccc(NC(=O)c2ccccn2)cc1	-10	-2	0	-95	125*	-13	26*	i
C=CCNC(=S)NN=C(C)c1cccc(OC)c1	x	x	x	1	x	x	x	x
C/C(C=NN1CCN(Cc2ccc(C)cc2)CC1)=C/c1ccccc1	x	x	x	0	x	x	x	x
O=C(NCCN1CCN(c2ccccc2)CC1)c1ccc2c(c1)[nH]c(=S)n1c3ccccc3nc21	5	-6	0	3	-11	18	x	x
CCC(=NNc1ccc(Cl)cc1)c1cnnc(SC)n1	x	x	x	3	x	x	x	x
COc1ccc(C)cc1N1C(=N)/C(=C2/Nc3ccccc3S2)C(c2ccccc2)C1=O (stereo not drawn)	9	4	0	-8	45*	-3	85	i
Nc1ccc(C(=O)NN=Cc2cccc(Oc3ccccc3)c2)cc1	x	x	x	-2	x	x	x	x
COc1ccc(C=NNc2ncnc3scc(-c4ccccc4)c23)cc1OC	x	x	x	-7	x	x	x	x
Cc1cc(C)c(C(=O)Cn2nc(C(=O)O)c3ccccc3c2=O)cc1C	-9	21	0	2	1	8	x	x
Nc1nonc1-n1nnc(C(=O)NN=Cc2cccc(Cl)c2)c1-c1cccs1	x	x	x	0	x	x	x	x
Nc1c(S(=O)(=O)c2ccccc2)c2nc3ccccc3nc2n1CCN1CCOCC1	-5	-6	0	-217	-2	2	x	x
CC1CCCN(C(=O)COC(=O)c2ccc[nH]c2=O)C1 (stereo not drawn)	-18	-8	0	1	51*	-3	98	i
Cc1ccc(C)c(NC(=S)NNC(=O)c2csc3c2CCC(C)C3)c1 (stereo not drawn)	-25	-28	0	2	-16	-4	x	x
COc1ccc(CNCCC(c2ccc(F)cc2)c2ccc(OC)cc2)cc1 (stereo not drawn)	12	-7	3	0	35	-19	88	i
NS(=O)(=O)c1ccc(NC(=O)c2cccc(N3C(=O)c4ccccc4C3=O)c2)cc1	-1	17	0	x	85*	-13	42*	i
CC(C)(C)c1ccc(C=NNc2nncn2N)cc1	x	x	x	2	x	x	x	x
CCOc1ccc(NC(=O)Cn2nnc(-c3ccccc3NC(=O)C3CC3)n2)cc1	-10	-2	0	4	-3	-3	123	i
CCOc1ccc2nc(N3C(=O)CNC3=S)sc2c1	5	-1	0	16	3	-13	104	i
CCc1ccc(OCc2nnc(-c3ccccc3Br)o2)cc1	24	2	0	4	-2	-12	92	i
Cc1ccc(C=NNC(=O)c2cc(OCC(F)(F)F)ccc2OCC(F)(F)F)cc1	x	x	x	4	x	x	x	x
CCOc1ccc(C(=O)NC(=S)N(Cc2ccccc2)Cc2ccccc2)cc1	-24	-31	0	5	1	16	x	x
SMILES	PfGluPho inh	HKDC1 inhibitor	aDG glyco up	UCH37 DUB inh	B2AR ag	Cardio protect	Beta2AR ag CP1	B2AR FAP counter
Cc1ccc(S(=O)(=O)Nc2nc(C)c(C(=O)NN=Cc3ccccc3)s2)cc1	x	x	x	-2	x	x	x	x
CC1=C(C)C(=NOS(=O)(=O)c2ccccc2)C=CC1=O	x	x	x	5	x	x	x	x
Nc1c(C(=O)NN=Cc2cccnc2)cnn1-c1ccccc1	x	x	x	5	x	x	x	x
Cc1cccc(NC(=O)N2CCC(C(=O)c3ccc(F)cc3)CC2)c1	-16	1	0	5	75*	-7	105	i
Cc1ccc(N2C(=O)C3C4C=CC(CC4)C3C2=O)cc1[N+](=O)[O-] (stereo not drawn)	-2	-1	0	1	0	1	x	x
COc1ccc(C(=O)C(CCC(CNC(C)(C)C)C(=O)c2ccc(OC)cc2)CNC(C)(C)C)cc1 (stereo not drawn)	13	2	0	-1	54*	15	80	i
Cc1nc(N=CN(C)C)sc1C(=O)Nc1ccccc1	x	x	x	13	x	x	x	x
CCOC(=O)CSc1nnc(CNc2ccc(Cl)cc2)n1-c1ccccc1	-11	-8	0	2	108*	-3	99	i
O=C(O)c1cc(NC(=O)c2cccc(N3C(=O)c4ccccc4C3=O)c2)cc(C(=O)O)c1	-2	-6	0	1	8	2	110	i
O=C1CCN(Cc2nnnn2CC2CCCO2)c2ccccc2N1 (stereo not drawn)	-8	-8	0	4	42*	8	105	i
Oc1oc(-c2ccccc2Br)nc1C=Nc1ccccn1	x	x	x	8	x	x	x	x
O=C(NN=Cc1ccc(N2CCOCC2)o1)c1ccccc1[N+](=O)[O-]	x	x	x	15	x	x	x	x
O=S(=O)(Nc1ccc(-c2nnc(SCc3ccc(Cl)cc3)o2)cc1)c1ccccc1	-40	1	0	5	43*	-12	114	i
O=C(O)Cn1cc(C=c2sc3nc4ccccc4n3c2=O)c2ccccc21	x	x	x	14	x	x	x	x
CCc1ncc(CN2CCCC(C(=O)Nc3cccc(-c4ccc(F)cc4)c3)C2)cn1 (stereo not drawn)	7	-5	0	0	-17	-3	x	x
CCCCOc1cccc(C(=O)Nc2ccc(NC(=O)c3ccco3)cc2)c1	12	-6	0	-25	69*	-3	35*	i
Clc1ccc(Cl)c(OCCCCNCc2ccccc2)c1	-3	2	1	x	46*	-23	114	i
Cc1cc(S(=O)(=O)N2CCOCC2)ccc1OCC(=O)Nc1ccc(F)c(Cl)c1	1	6	0	5	0	-4	112	i
N#CC(=NNc1ccccc1)C(=N)N1CCCCC1	x	x	x	14	x	x	x	x
CCOc1ccc(/C=C\C(C)=NO)cc1	x	x	x	4	x	x	x	x
C[C@@H](NCCc1ccc(O)cc1)[C@@H](O)c1ccc(O)cc1	-4	0	0	5	10	5	96	i
